# Source: PubChem BioAssay (several laboratories)
# Compounds with a hit are over-represented: about 11% of the library has one in this group of screens.
# S1P3 agonist = human S1P3 receptor agonists, primary screen, cell-based, primary and confirmation, NFAT-BLA reporter; S1P3 NFAT-BLA reporter cells, agonism, FRET ratio; relative to 1 µM S1P, basal subtracted; 60,000 tested, 0.1% active; activation, % at 4.5 µM;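 active = activation above the screen-wide mean plus 3 SD, cut at about 4.5% in these data, passing the limit was not always enough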
# Target sequence (Q99500 whole entry, looked up): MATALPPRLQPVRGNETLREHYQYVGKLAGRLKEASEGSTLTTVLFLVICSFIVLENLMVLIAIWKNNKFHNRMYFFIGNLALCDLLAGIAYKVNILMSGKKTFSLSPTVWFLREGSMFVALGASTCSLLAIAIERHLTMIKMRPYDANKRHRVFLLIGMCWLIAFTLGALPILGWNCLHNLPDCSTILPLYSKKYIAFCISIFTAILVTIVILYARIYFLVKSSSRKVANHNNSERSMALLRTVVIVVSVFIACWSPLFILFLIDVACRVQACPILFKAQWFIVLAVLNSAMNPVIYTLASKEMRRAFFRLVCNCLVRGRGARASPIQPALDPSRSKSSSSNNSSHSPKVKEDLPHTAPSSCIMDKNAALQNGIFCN
#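 Benchmarks: high control 1 µM S1P / System: stable CHO line with human S1P3, Gα16, NFAT-BLA reporter / Dosing: single compound concentration, 4.5 µM final / Timing: 4 h compound at 37 °C, 2 h substrate at RT / Measured by: FRET β-lactamase substrate fluorescence, excitation 405 nm, 460/535 nm emission ratio, background-subtracted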
# S1P1 ag-PAM = S1P1 agonists and agonism potentiators, primary screen, cell-based, primary and confirmation screens, CRE-bla reporter | S1P1 CRE-bla cells, forskolin, beta-lactamase FRET, potentiator mode; S1P1 agonist co-added at EC20, 2 nM; 100% = saturating reference agonist, 0% = basal | activation, % at 9.5 µM | 56,000 tested, 0.57% active | AID 449, 2006;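 active = activation above a cutoff set at the mean activation of all tested compounds plus 3 SD, cut at about 54% in these data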;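 note: forskolin at 4 µM as EC80 and the EC20 agonist is SEW2871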
# TNAP act mid DEA = human TNAP enzyme activators, primary screen, biochemical, luminescent, intermediate phosphate acceptor level. Alkaline phosphatase, tissue-nonspecific isozyme (Homo sapiens), P05186. purified TNAP, CDP-star luminescence, 100 mM DEA, 30 min; stronger effect = higher value; scale: 0 levamisole-inhibited, 1 vehicle-only enzyme. activation factor at 20 µM. 64,000 tested, under 10 active;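 active = activation factor of at least 2 at 20 µM, relative to controls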
# M1 antag = antagonists of rat M1 muscarinic receptor; Muscarinic acetylcholine receptor M1 (Rattus norvegicus), P08482; CHO-M1 cells, Fluo-4 calcium, ACh EC80 antagonist mode; stronger effect = lower value; B-score at 10 µM; 64,000 tested, 3.4% active; AID 628, 2007;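 active = calcium fluorescence response, raw or row-and-column corrected B-score, differing from the plate sample mean either way at a set confidence level, mostly lower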
# M1 agonist = M1 muscarinic receptor agonists, primary screen, CHO-M1 cells, Fluo-4 calcium, agonist mode; Muscarinic acetylcholine receptor M1; Fluo-4 calcium fluorescence; stronger effect = higher value; B-score at 10 µM; 64,000 tested, 3% active; AID 626, 2007;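 active = fluorescence rise, raw or as B-score row- and column-corrected plate score, outside the 99.7% band of its plate's samples, either direction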
# D1 mod = D1 CRE-luciferase signal change, two-sided – cell-based, HEK293 D1, dopamine EC30, D1 allosteric modulator project, primary screen. D(1A) dopamine receptor (Homo sapiens), P21728. dopamine EC30 potentiation; actives deviate in either direction. B-score at 10 µM. 58,000 tested, 5.9% active. AID 641, 2007;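 active = luminescence count or its row- and column-corrected plate score outside the 99.7% band of the plate's sample wells, on either side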
# D1 mod confirm = D1 receptor positive allosteric modulators, retest, confirmation, cell-based, HEK293 D1, CRE-luciferase, duplicate. shares compounds with D1 mod. dopamine EC30 potentiation; stronger effect = higher value. luminescence at 10 µM. 2,200 tested, 88% active. AID 642, 2007;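 active = luminescence in either of two replicates above the same-plate mean plus 3 SD of the low-dose dopamine control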
# D1 no dopamine = D1 receptor agonism without dopamine, confirmation, mechanism study for D1 allosteric modulator project, cell-based, HEK293 D1, CRE-luciferase, secondary assay 1; shares compounds with D1 mod; luminescence, no dopamine; stronger effect = higher value; luminescence at 10 µM; 1,900 tested, 0.8% active; in the data active = luminescence above about 3900
# Isoprot counter = alters isoproterenol CRE-luciferase response in HEK293 cells; shares compounds with D1 mod; HEK293 D1 CRE-luciferase, isoproterenol EC30 counter-screen; stronger effect = higher value; luminescence at 10 µM; 2,200 tested, 63% active; AID 647;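 active = luminescence in either replicate above plate mean of wells with a partly effective reference agonist dose plus 3 SD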;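 note: isoproterenol raises cAMP through native beta-adrenoceptor Gs so signal bypasses D1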
# A number is an active result; n = inactive; x = not tested or not shown.
SMILES,S1P3 agonist,S1P1 ag-PAM,TNAP act mid DEA,M1 antag,M1 agonist,D1 mod,D1 mod confirm,D1 no dopamine,Isoprot counter
COC(=O)c1ccc(CSc2nc3ccccc3c(=O)n2Cc2ccco2)o1,n,n,n,n,n,6.5,9240,n,3296
CCn1nnc(-c2ccccc2NC(=O)c2cc(OC)c(OC)c(OC)c2)n1,n,n,n,n,n,5.5,16052,n,3748
CCOC(=O)C1CCCN(C(=O)Nc2cccc(Cl)c2)C1 (stereo not given),n,n,n,n,n,n,x,x,x
CC(=O)c1ccc(N2CCN(C(=O)c3ccc(NC(=O)C4CCCO4)cc3)CC2)cc1 (stereo not given),x,x,n,n,n,n,x,x,x
CCOC(=O)c1[nH]c(CSc2nnc(-c3ccc(OC)cc3)o2)c(C(=O)OCC)c1C,x,x,n,n,n,4.8,13216,n,4084
Cc1ccc(SC(C)c2nc(-c3cccnc3)no2)cc1 (stereo not given),n,n,n,n,n,n,x,x,x
Cc1cc2cc(CN(CCN3CCOCC3)C(=O)Nc3ccccc3F)c(=O)[nH]c2cc1C,n,n,n,n,n,2.7,5960,n,n
COc1ccc(-c2noc(CCC(=O)NCCCN3CCC(C)CC3)n2)cc1,x,x,n,n,n,n,x,x,x
COC(=O)c1sc(S(=O)(=O)N2CCC(C)CC2)c(C(=O)OC)c1C,n,n,n,n,n,n,x,x,x
CC(=O)C(C)Oc1ccc2c3c(c(=O)oc2c1C)CCCC3 (stereo not given),n,n,n,n,n,3.17,9268,n,4820
COc1ccccc1OCc1ccc(C(=O)Nc2ccncc2)o1,n,n,n,n,n,n,x,x,x
COC(=O)Nc1ccc(C)c2nsnc12,n,n,n,n,n,n,x,x,x
O=C(Nc1nonc1NC(=O)C1CCCCC1)C1CCCCC1,n,n,n,n,n,17,25348,n,4640
Cc1csc(Sc2nc3c(c(=O)[nH]c(=O)n3C)n2CCCc2ccccc2)n1,n,n,n,n,n,n,x,x,x
CCOC(=O)CC(=O)CSc1[nH]c(=O)cc(C)c1C#N,n,n,n,n,n,n,x,x,x
CN1Cc2cc(C(=O)c3cc(Cl)cc(CSc4ncccn4)c3O)cnc2NC1=O,n,n,n,n,n,4.5,8560,x,4428
CCN(CC)S(=O)(=O)c1cccc2cc(C(=O)O)c(O)cc12,n,n,n,n,n,n,x,x,x
COc1ccc(-c2csc(NC(=O)c3cc(C)on3)c2C#N)cc1OC,n,n,n,n,n,10,17944,n,3748
CCOc1cc2[nH]c(=O)n(Cc3cccc(OC)c3)c(=O)c2cc1OCC,n,n,n,n,n,17,22168,n,4764
CCC(=O)Nc1ccc(N2CCN(Cc3ccccc3)CC2)cc1,n,n,n,n,n,n,x,x,x
CCN1CCN(Cc2coc3ccc(C)cc3c2=O)CC1,n,n,n,n,n,n,x,x,x
O=C(Nc1cc(Cl)ccc1N1CCOCC1)c1cnccn1,x,x,n,n,n,3.07,7880,n,n
OC(C#CCN1CCOCC1)(c1ccccc1)C1CC1 (stereo not given),n,n,n,n,n,n,x,x,x
CCC1(C)Cc2c(c(=O)n(-c3ccccc3)c3ncnc(N)c23)CO1 (stereo not given),n,n,n,n,n,5.5,10848,x,n
CCOC(=O)CSc1nnc(CSc2nc3sc4c(c3c(=O)[nH]2)CCC4)n1C,n,n,n,n,n,2.6,n,n,n
SMILES,S1P3 agonist,S1P1 ag-PAM,TNAP act mid DEA,M1 antag,M1 agonist,D1 mod,D1 mod confirm,D1 no dopamine,Isoprot counter
CC(C)COc1cc(=O)[nH]c(SCC(C)C)n1,n,n,n,n,n,18,26448,n,6352
CSc1nc2ccccc2n1C(=O)Oc1ccccc1,n,n,n,n,n,9.4,12420,n,4488
COC(=O)c1ccc(CSc2nc3c(cnn3-c3ccc(F)cc3)c(=O)[nH]2)o1,x,x,n,n,n,5.3,9428,n,n
CCOC(=O)c1c(C)c2c(n1C)CCC/C2=N\O,n,n,n,n,n,6.5,9680,n,5084
CC(C)(C)C1=Nn2c(nnc2-c2ccccc2F)SC1,n,n,n,n,n,21,20880,x,3812
CCOc1ccc(OCC)c(NC(=O)CN2CCN(C(=O)c3ccco3)CC2)c1,n,n,n,n,n,26.1,n,n,n
COc1cc(-c2nnc3sc(Cc4ccccc4)nn23)cc(OC)c1OC,n,n,n,n,n,n,x,x,x
Clc1cc(Cl)c(OCc2nc(-c3ccccn3)no2)cc1Cl,n,x,n,n,n,n,x,x,x
CCOC(=O)N1CCC(NC(=O)CSCc2nc(-c3ccc(OC)c(OC)c3)oc2C)CC1,n,n,n,n,n,n,x,x,x
Cn1c(SCc2ccccc2F)nc2cccnc21,n,n,n,n,n,7.4,7412,n,2900
CSc1ccccc1-n1nnnc1SCc1ccccc1,n,n,n,n,n,3.79,7588,x,n
Cc1nnc2c(-c3ccccc3)nc3ccccc3n12,n,n,n,n,n,n,x,x,x
CN1CCN(S(=O)(=O)c2ccc(-c3ccc(S(=O)(=O)N4CCN(C)CC4)cc3)cc2)CC1,n,n,n,n,n,n,x,x,x
Cn1c(C2=C(O)CN(c3ccc4c(c3)OCCO4)C2=N)nc2ccccc21,n,n,n,n,n,n,x,x,x
CCC(C)Nc1nc2c(c(=O)[nH]c(=O)n2C)n1CCC(C)C (stereo not given),n,n,n,n,n,16.7,18228,n,6624
CC1(C)CC(=O)c2cc(OCC(=O)NCCN3CCCc4ccccc43)ccc2O1,n,n,n,n,n,n,x,x,x
COc1ccc2c(c1)CCCC21NC(=O)NC1=O (stereo not given),n,n,n,n,n,x,x,x,x
Fc1cc(Br)ccc1Nc1nc2ccccc2n2nnnc12,n,n,n,n,n,3.1,10956,n,n
COc1ccc2nc3oc(C(=O)N4CCN(c5cccc(Cl)c5)CC4)cc3cc2c1,n,n,n,n,n,3.6,n,n,n
